From article PMC3127012 (European Journal of Nuclear Medicine and Molecular Imaging, 2011) come the findings set out here.

Bounds are passed on as bounds.

This series is described as follows: Biodistribution: uptake of 111In-labelled peptides in normal tissues. In kind it is in vivo, mice. A digest of the protocol:
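Female athymic BALB/c mice with s.c. A431-CCK2R (2 × 10^6 cells, left flank) and mock-transfected A431 (right flank) tumours, ~0.1–0.2 g after ~10 days; n = 5/group. 111In-DOTA-peptide (11 GBq/μmol, >95% radiochemical purity) injected into the tail vein. Blood and organs were dissected at 1 and 4 h p.i., weighed, and gamma-counted; %ID/g, mean ± SD. Blocking group: 1,000-fold molar excess of unlabelled peptide, dissected at 4 h.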

The term tissue uptake denotes the share of the injected amount in each gram of the tissue. Lower therefore signals little accumulation.

Consider `CSCC[C@H](NC(=O)[C@H](Cc1c[nH]c2ccccc12)NC(=O)CNC(=O)[C@H](Cc1ccc(O)cc1)NC(=O)[C@H](C)NC(=O)[C@H](CCC(=O)O)NC(=O)[C@H](CCC(=O)O)NC(=O)[C@H](CCC(=O)O)NC(=O)[C@H](CCC(=O)O)NC(=O)[C@H](CCC(=O)O)NC(=O)[C@@H](CCC(=O)O)NC(=O)CN1CCN(CC(=O)O)CCN(CC(=O)O)CCN(CC(=O)O)CC1)C(=O)N[C@@H](CC(=O)O)C(=O)N[C@@H](Cc1ccccc1)C(N)=O` [MG0], for which the tissue uptake (mouse, in vivo, iv, 370 kBq (0.03 nmol)) was > 48 %ID/g. For “DOTA-Gly-Ser-Cys-(Glu-Ala-Tyr-Gly-Trp-Nle-Asp-Phe-NH2)2 [MGD5]”, for the setting “BALB/c nude mice, 111In-labelled peptide, 1 h p.i.”, the “blood levels relative to the other peptides investigated” value is recorded as “tenfold higher”.
